Experimental data reported in the M2OR odorant receptor database.

Experiments:
Details in all cases: stereoisomer not certain
OR1F12P (Homo sapiens) = target: T1, OR1F12P (Homo sapiens) (UniProt Q8NHA8)
T1 sequence (whole entry): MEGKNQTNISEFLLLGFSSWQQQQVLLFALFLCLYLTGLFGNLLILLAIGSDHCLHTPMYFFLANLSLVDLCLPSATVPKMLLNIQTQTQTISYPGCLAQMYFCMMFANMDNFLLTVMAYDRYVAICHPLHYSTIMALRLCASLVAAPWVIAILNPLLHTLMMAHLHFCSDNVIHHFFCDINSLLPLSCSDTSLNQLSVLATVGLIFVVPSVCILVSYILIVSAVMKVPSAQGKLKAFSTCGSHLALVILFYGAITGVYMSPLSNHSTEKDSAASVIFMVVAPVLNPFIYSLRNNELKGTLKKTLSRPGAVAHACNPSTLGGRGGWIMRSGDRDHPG
Procedure, shortened: (§1)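 Assay methods differ from source to source, frequently being transient luciferase assays in mammalian cell lines. For each receptor–molecule pair, the label responsive (active) applies when the original authors judged the measured signal statistically different from baseline, and non-responsive (inactive) applies otherwise.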

OR1G1 (Homo sapiens) = target: T2, OR1G1 (Homo sapiens) (UniProt P47890)
T2 sequence (whole entry): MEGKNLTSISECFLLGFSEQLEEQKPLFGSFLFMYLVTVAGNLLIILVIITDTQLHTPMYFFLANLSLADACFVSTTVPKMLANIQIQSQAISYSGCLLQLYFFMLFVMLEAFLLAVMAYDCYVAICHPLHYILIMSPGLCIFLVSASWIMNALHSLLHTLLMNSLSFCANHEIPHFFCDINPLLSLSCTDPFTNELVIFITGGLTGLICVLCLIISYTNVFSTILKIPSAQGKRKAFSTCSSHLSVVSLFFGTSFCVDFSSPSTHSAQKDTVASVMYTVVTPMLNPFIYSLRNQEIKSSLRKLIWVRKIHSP
Procedure, shortened: as §1

OR1I1 (Homo sapiens) = target: T3, OR1I1 (Homo sapiens) (UniProt O60431)
T3 sequence (whole entry): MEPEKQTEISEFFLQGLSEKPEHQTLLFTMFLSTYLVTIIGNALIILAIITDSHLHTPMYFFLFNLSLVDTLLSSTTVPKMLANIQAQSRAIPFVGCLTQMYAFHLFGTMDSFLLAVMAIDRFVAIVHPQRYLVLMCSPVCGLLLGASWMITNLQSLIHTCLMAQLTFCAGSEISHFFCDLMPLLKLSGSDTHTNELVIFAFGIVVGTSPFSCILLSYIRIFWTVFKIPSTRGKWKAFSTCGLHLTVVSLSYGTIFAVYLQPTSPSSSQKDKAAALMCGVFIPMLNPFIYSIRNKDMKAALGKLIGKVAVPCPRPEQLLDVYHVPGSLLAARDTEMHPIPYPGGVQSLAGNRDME
Procedure, shortened: as §1

OR1J1 (Homo sapiens) = target: T4, OR1J1 (Homo sapiens) (UniProt Q8NGS3)
T4 sequence (whole entry): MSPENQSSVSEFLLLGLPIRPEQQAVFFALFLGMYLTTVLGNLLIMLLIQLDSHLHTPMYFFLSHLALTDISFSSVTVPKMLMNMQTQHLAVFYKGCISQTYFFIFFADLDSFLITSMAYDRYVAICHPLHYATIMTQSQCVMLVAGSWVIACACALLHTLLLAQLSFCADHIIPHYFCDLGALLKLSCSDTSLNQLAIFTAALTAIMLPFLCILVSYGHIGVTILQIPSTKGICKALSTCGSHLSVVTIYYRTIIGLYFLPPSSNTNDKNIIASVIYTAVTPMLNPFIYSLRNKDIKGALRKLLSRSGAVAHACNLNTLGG
Procedure, shortened: as §1

OR1J2 (Homo sapiens) = target: T5, OR1J2 (Homo sapiens) (UniProt Q8NGS2)
T5 sequence (whole entry): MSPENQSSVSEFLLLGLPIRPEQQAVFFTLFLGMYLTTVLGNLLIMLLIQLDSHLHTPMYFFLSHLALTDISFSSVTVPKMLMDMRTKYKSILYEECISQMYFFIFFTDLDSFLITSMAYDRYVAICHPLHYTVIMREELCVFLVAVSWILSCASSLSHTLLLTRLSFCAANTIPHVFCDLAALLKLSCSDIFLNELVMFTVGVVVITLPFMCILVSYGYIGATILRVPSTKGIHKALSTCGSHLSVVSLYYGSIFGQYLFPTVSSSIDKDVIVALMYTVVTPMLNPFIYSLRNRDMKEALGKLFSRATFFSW
Procedure, shortened: as §1

OR1J4 (Homo sapiens) = target: T6, OR1J4 (Homo sapiens) (UniProt Q8NGS1)
T6 sequence (whole entry): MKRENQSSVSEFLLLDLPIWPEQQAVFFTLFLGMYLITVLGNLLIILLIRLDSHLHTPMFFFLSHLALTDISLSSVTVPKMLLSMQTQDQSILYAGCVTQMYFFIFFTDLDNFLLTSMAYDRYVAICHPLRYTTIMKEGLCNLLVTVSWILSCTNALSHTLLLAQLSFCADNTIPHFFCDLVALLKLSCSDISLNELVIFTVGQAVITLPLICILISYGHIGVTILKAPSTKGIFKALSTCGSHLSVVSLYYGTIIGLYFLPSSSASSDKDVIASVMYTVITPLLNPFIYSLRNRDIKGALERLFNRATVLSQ
Procedure, shortened: as §1

OR1K1 (Homo sapiens) = target: T7, OR1K1 (Homo sapiens) (UniProt Q8NGR3)
T7 sequence (whole entry): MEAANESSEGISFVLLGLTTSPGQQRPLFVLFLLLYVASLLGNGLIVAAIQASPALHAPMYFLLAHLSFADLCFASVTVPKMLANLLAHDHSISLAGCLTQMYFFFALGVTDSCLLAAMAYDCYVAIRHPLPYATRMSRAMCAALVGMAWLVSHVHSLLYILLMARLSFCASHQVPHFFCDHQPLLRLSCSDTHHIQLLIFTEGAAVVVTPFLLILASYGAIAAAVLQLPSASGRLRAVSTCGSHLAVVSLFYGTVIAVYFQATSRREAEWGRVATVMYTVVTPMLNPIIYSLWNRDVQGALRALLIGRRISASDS
Procedure, shortened: as §1

OR1L1 (Homo sapiens) = target: T8, OR1L1 (Homo sapiens) (UniProt Q8NH94)
T8 sequence (whole entry): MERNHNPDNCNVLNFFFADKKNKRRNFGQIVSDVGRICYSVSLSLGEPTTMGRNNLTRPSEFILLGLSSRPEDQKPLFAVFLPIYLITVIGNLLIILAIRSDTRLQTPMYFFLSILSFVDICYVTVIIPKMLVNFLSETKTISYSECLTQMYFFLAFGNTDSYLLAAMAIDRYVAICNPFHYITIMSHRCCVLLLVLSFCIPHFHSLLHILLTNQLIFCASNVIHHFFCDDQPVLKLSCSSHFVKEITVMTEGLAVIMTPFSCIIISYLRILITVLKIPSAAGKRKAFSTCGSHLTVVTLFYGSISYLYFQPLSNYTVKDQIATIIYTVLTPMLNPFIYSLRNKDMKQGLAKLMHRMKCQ
Procedure, shortened: as §1

OR1L3 (Homo sapiens) = target: T9, OR1L3 (Homo sapiens) (UniProt Q8NH93)
T9 sequence (whole entry): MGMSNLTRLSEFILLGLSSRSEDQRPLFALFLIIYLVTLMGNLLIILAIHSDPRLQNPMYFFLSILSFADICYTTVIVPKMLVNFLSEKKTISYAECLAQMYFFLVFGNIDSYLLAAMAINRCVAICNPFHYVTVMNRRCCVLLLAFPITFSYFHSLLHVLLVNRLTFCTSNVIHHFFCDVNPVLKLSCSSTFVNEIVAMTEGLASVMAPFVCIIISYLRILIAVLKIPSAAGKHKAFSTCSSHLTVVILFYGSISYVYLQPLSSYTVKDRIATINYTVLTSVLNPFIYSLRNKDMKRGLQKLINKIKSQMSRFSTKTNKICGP
Procedure, shortened: as §1

OR1L4 (Homo sapiens) = target: T10, OR1L4 (Homo sapiens) (UniProt Q8NGR5)
T10 sequence (whole entry): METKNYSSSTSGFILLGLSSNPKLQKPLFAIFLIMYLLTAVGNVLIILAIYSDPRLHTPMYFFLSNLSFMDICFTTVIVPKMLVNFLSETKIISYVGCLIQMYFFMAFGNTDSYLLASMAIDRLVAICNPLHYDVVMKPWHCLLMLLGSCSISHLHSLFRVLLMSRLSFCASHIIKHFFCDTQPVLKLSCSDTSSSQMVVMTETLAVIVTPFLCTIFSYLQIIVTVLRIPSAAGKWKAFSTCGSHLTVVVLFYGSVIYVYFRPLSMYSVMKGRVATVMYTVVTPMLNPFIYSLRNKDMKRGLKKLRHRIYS
Procedure, shortened: as §1

OR1L6 (Homo sapiens) = target: T11, OR1L6 (Homo sapiens) (UniProt Q8NGR2)
T11 sequence (whole entry): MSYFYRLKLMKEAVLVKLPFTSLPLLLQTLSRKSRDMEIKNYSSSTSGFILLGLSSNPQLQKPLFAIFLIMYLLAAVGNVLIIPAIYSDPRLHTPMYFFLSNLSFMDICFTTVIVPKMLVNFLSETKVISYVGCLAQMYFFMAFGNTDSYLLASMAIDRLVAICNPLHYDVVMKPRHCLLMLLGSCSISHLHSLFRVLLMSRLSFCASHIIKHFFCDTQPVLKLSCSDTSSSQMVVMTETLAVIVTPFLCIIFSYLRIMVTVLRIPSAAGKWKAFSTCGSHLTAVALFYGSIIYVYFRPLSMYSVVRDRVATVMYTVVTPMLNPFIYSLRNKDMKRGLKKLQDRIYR
Procedure, shortened: as §1

OR1L8 (Homo sapiens) = target: T12, OR1L8 (Homo sapiens) (UniProt Q8NGR8)
T12 sequence (whole entry): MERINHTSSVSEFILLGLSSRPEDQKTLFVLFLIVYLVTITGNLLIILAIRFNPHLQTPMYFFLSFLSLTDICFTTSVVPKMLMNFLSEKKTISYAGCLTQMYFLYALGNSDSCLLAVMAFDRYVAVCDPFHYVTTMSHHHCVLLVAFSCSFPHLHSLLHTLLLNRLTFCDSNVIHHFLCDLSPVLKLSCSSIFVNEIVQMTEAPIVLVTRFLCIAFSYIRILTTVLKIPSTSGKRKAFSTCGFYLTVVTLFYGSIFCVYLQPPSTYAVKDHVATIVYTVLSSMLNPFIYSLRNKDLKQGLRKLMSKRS
Procedure, shortened: as §1

OR1M1 (Homo sapiens) = target: T13, OR1M1 (Homo sapiens) (UniProt Q8NGA1)
T13 sequence (whole entry): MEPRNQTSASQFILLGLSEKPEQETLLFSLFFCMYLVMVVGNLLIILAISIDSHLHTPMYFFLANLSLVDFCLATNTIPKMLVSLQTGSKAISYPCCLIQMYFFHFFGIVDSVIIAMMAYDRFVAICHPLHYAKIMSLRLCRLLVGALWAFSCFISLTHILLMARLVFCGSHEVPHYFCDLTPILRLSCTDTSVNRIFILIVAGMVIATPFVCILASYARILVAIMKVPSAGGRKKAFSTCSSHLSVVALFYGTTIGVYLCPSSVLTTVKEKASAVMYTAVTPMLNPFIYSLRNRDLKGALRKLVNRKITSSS
Procedure, shortened: as §1

OR1N1 (Homo sapiens) = target: T14, OR1N1 (Homo sapiens) (UniProt Q8NGS0)
T14 sequence (whole entry): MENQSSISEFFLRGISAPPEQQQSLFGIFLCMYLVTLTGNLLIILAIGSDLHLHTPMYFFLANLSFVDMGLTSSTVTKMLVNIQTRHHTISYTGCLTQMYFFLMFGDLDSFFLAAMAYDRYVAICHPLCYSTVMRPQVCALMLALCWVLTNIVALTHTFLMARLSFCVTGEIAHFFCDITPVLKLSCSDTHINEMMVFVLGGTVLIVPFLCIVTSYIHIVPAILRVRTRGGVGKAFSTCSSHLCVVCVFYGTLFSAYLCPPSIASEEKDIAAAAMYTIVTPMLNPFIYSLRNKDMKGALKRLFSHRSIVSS
Procedure, shortened: as §1

Measured: odorant receptor agonist call

CCCCCC(=O)C(C)C(C)=O (centres undefined)
inactive: all assays above
